Source: ChEMBL document CHEMBL1629436, “Synthesis and biological evaluation of new camptothecin derivatives obtained by modification of position 20” (Bioorg Med Chem, 2010)
Active and inactive are the calls of the source. The calls are words filed in the database; no cut-off is given here.

Experiments:
Nucleic Acid = assay: Binding affinity to salmon testes DNA by linear flow dichroism analysis; type: nucleic-acid assay; settings: Salmonidae
In short: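 Salmon testes DNA (1.9 × 10^-3 M) in ETN buffer (10 mM Tris, 10 mM NaCl, 1 mM EDTA, pH 7). Linear dichroism spectra were recorded at 25 °C over a range of [drug]/[DNA] ratios on a spectropolarimeter converted for LD.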

[1] = molecular target: DNA topoisomerase 2-alpha (Homo sapiens) (UniProt P11388); assay: Inhibition of human recombinant topoisomerase 2alpha-mediated relaxation of supercoiled pBR322 at up to 100 uM after 60 mins using ethidium bromide staining by agarose gel electrophoresis
DNA topoisomerase 2-alpha (Homo sapiens), sequence (P11388 whole entry): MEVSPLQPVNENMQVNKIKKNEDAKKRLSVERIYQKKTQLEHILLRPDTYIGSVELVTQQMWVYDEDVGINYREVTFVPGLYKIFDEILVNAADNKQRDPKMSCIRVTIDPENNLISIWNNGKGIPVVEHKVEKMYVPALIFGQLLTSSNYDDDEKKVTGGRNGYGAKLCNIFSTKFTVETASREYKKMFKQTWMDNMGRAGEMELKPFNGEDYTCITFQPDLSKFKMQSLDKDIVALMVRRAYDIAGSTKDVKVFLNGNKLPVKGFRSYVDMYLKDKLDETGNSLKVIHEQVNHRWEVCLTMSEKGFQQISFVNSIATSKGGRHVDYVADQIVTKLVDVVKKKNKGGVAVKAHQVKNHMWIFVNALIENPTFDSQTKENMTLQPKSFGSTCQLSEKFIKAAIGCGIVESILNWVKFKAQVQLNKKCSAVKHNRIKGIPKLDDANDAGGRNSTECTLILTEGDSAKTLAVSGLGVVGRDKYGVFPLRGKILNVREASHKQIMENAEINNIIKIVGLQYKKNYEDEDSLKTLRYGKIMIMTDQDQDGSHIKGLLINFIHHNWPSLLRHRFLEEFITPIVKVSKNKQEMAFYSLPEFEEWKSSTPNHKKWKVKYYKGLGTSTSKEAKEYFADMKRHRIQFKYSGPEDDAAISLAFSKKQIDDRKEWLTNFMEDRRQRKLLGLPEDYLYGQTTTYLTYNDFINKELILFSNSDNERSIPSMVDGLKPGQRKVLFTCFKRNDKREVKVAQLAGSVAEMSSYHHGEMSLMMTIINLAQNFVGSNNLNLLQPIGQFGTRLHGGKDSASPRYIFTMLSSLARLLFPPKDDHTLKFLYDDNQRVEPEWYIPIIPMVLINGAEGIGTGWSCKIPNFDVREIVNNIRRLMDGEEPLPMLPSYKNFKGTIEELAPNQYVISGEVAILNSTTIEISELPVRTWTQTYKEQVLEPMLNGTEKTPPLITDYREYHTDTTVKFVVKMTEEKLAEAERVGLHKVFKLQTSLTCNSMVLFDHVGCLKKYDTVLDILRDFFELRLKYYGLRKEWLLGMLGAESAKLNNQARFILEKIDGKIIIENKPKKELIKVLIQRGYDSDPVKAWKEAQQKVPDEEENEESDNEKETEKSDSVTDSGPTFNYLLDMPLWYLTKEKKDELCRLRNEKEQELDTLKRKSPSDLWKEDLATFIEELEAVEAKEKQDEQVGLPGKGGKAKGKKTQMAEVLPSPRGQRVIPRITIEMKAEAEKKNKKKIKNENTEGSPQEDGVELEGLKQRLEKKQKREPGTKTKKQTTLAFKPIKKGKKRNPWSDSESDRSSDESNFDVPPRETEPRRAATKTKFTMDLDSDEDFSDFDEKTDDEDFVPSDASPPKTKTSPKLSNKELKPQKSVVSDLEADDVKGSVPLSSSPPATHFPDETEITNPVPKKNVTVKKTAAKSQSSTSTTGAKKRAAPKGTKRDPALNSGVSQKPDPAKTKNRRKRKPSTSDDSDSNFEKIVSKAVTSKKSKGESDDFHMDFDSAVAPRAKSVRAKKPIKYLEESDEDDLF
In short: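 Supercoiled pBR322 (0.25 µg) with 1 U human recombinant topoisomerase IIα and test compound, 60 min at 37 °C in 20 µl reaction buffer. Stopped with SDS/bromophenol blue/glycerol plus 50 µg/mL proteinase K, 30 min at 37 °C. Separated on 1% agarose at room temperature, ethidium bromide stained (1 µg/mL, TAE), UV-visualized.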

Activity (Nucleic Acid) | Activity [1] | Structure (SMILES)
inactive | inactive | CC[C@@]1(OC(=O)NCCNC(=O)CSSCC(=O)NCCNC(=O)O[C@]2(CC)C(=O)OCc3c2cc2n(c3=O)Cc3cc4ccccc4nc3-2)C(=O)OCc2c1cc1n(c2=O)Cc2cc3ccccc3nc2-1
inactive | inactive | CC[C@@]1(OC(=O)NCCN2C(=O)CSSCC2=O)C(=O)OCc2c1cc1n(c2=O)Cc2cc3ccccc3nc2-1
